These results are taken from ChEMBL document CHEMBL3627695, “1-Benzyl-2-methyl-3-indolylmethylene barbituric acid derivatives: Anti-cancer agents that target nucleophosmin 1 (NPM1)” (Bioorg Med Chem, 2015).

Active and inactive are the calls of the source. The calls are words filed in the database; no cut-off is given here.

System in the first experiment: not listed separately
In words: (§1) Anticancer activity against human OCI-AML3 cells expressing mutant NPM1 assessed as apoptosis for 48 hrs by annexin-V and TO-PRO3 staining based flow cytometry. Format: functional, cell-based. The settings on record: OCI-AML-3, 48 h. A digest of the protocol:
(§2)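 OCI-AML3 cells (NPM1c+) in logarithmic growth, passaged 2–3 times weekly. Cells were exposed to the indicated compound concentrations for 48 hr, then stained with annexin V and TO-PRO 3. Percent apoptotic cells was read by flow cytometry. AP50 is the concentration at which 50% of cells undergo apoptosis.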
What is called AC50 is the concentration giving half of the maximal activity seen. Consider `N#Cc1ccc(Cn2cc(C=C3C(=O)NC(=O)NC3=O)c3ccccc32)cc1`, for which the AC50 was over 20 µM. With `Cc1c(C=C2C(=O)NC(=S)NC2=O)c2ccccc2n1Cc1ccc(Br)cc1`, the half-maximal activity concentration (AC50) turned out to be 3.3 µM.

In another experiment the test system is OCI-AML-3. The experiment is described as §1. Format: functional, cell-based.
Settings: not given
The procedure, abridged: as §2
Regarding `Cc1c(C=C2C(=O)NC(=O)NC2=O)c2ccccc2n1Cc1ccccc1`, the outcome was inactive. On the same count and under the same terms, to `Cc1c(C=C2C(=O)NC(=O)NC2=O)c2ccccc2n1Cc1ccc(C#N)cc1` belongs “inactive”. Still for that read-out and setting: to `Cc1c(C=C2C(=O)NC(=S)NC2=O)c2ccccc2n1Cc1ccc(Br)cc1` belongs “Dose-dependent effect”; to `Cc1c(C=C2C(=O)NC(=O)NC2=O)c2ccccc2n1Cc1ccc(Br)cc1`, “inactive”; to `COC(=O)c1ccc(Cn2c(C)c(C=C3C(=O)NC(=O)NC3=O)c3ccccc32)cc1`, “inactive”.
